Data: ChEMBL document CHEMBL1124462, “Synthesis, DNA binding, and biological evaluation of synthetic precursors and novel analogues of netropsin” (J Med Chem, 1989)
Converted amounts (≈) assume the structure as drawn.

Tests used:
Semliki Forest virus = assay: Minimum inhibitory concentration required to reduce semliki forest virus induced cytopathogenicity by 50% in african green monkey (VeroB) cells; format: functional
How it was run: (§1)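 Cell cultures (PRK, HeLa or Vero B) are infected at 100 × CCID50. Cytopathogenicity is recorded once it reaches completion in the untreated virus-infected controls. The minimum inhibitory concentration is given in μg/mL.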

L1210 = assay: Dose required to inhibit Murine leukemia (L1210) cell proliferation by 50%; format: functional; details: Mus musculus, read-out: CD50 (the source's name)
HeLa [1] = assay: Minimum inhibitory concentration required to reduce polio virus -1 induced cytopathogenicity by 50% in HeLa cells; format: functional; details: Homo sapiens
FM3A = assay: In vitro inhibition of FM3A (murine mammary carcinoma) cell proliferation.; format: functional; details: Mus musculus, read-out: CD50 (the source's name)
Raji [2] = assay: Dose required to inhibit Human B-Lymphoblast (Raji) cell proliferation by 50%; format: functional; details: read-out: CD50 (the source's name)
Sindbis virus = assay: (§2) Minimum inhibitory concentration required to reduce Sindbis virus induced cytopathogenicity by 50% in african green monkey (VeroB) cells; format: functional; how it was run: as §1
Human alphaherpesvirus 2 = assay: Minimum inhibitory concentration required to reduce herpes simplex virus-2(G) induced cytopathogenicity by 50% in primary rabbit kidney cells (PRK); format: functional; how it was run: as §1
Nucleic Acid [3] = assay: Association constant against polynucleotide poly (dG-dC); format: nucleic-acid assay
How it was run: (§3)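 Competition with ethidium bromide binding at 25 °C in 0.01 M cacodylate buffer, pH 7.0, with 1.26 μM ethidium bromide and 1 μM polynucleotide. Bound ethidium is estimated from its fluorescence increase (V = 34 for poly(dA-dT), 25 for poly(dG-dC)). IC50 for 50% ethidium displacement comes from a fitted competition sigmoid. Kapp is calculated from IC50 assuming a binding size of four base pairs.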

Nucleic Acid [4] = assay: Association constant against the polynucleotide poly (dA-dT).; format: nucleic-acid assay; how it was run: as §3
HeLa [5] = assay: Minimum cytotoxic concentration required to cause a microscopically detectable alteration of normal cell morphology and show antiviral activity in HeLa cells; format: functional; details: Homo sapiens
How it was run: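 HeLa cell cultures exposed to compound for the same duration as the antiviral assay, then examined microscopically. The minimum cytotoxic concentration is the lowest level causing detectable alteration of normal cell morphology. Values are in μg/mL.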

Oryctolagus cuniculus = organism: Oryctolagus cuniculus; assay: Minimum cytotoxic concentration required to cause a microscopically detectable alteration of normal cell morphology and show antiviral activity in primary rabbit kidney (PRK) cells; format: functional
[6] = Dose required to inhibit Human T-Lymphoblast (Molt/4F) cell proliferation by 50%; format: functional; details: read-out: CD50 (the source's name)
[7] = tested on: Vesicular stomatitis virus; assay: (§4) Minimum inhibitory concentration required to reduce vesicular stomatitis virus induced cytopathogenicity by 50% in primary rabbit kidney cells (PRK); format: functional
Human alphaherpesvirus 1 = assay: Minimum inhibitory concentration required to reduce herpes simplex virus-1 (KOS) induced cytopathogenicity by 50% in primary rabbit kidney cells(PRK); format: functional; how it was run: as §1
[8] = tested on: Mammalian orthoreovirus 1; assay: Minimum inhibitory concentration required to reduce reovirus-1 induced cytopathogenicity by 50% in african green monkey (VeroB)cells; format: functional; how it was run: as §1
Vero [9] = assay: Minimum cytotoxic concentration required to cause a microscopically detectable alteration of normal cell morphology and show antiviral activity in african green monkey (Vero B) cells; format: functional; details: Chlorocebus sabaeus
Vero [10] = assay: Minimum inhibitory concentration required to reduce parainfluenza virus-3 induced cytopathogenicity by 50% in african green monkey (VeroB) cells; format: functional, Human respirovirus 3; details: Chlorocebus sabaeus; how it was run: as §1
Vero [11] = assay: Minimum inhibitory concentration required to reduce Coxsackie virus B4 induced cytopathogenicity by 50% in african green monkey (VeroB) cells; format: functional, Coxsackievirus B4; details: Chlorocebus sabaeus; how it was run: as §1
HeLa [12] = assay: Minimum inhibitory concentration required to reduce Coxsackie virus B4 induced cytopathogenicity by 50% in HeLa cells; format: functional; details: Homo sapiens; how it was run: as §1
Nucleic Acid [13] = assay: Ratio of association constant of poly (dA-dT) and poly (dG-dC); format: nucleic-acid assay
How it was run: (§5)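 Kapp for poly(dA-dT) and for poly(dG-dC) is each determined by ethidium bromide competition in 0.01 M cacodylate, pH 7.0, 25 °C, with 1.26 μM ethidium and 1 μM polynucleotide. IC50 comes from a fitted competition sigmoid and is converted to Kapp assuming a four-base-pair binding size. The ratio is taken between the two polynucleotides.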

Nucleic Acid [14] = assay: Association constant against the polynucleotide poly(dA-dT); format: nucleic-acid assay; how it was run: as §3
Nucleic Acid [15] = assay: Ratio of association constant of poly(dA-dT) and poly(dG-dC); format: nucleic-acid assay; how it was run: as §5
HeLa [16] = assay: Minimum inhibitory concentration required to reduce vesicular stomatitis virus induced cytopathogenicity by 50% in HeLa cells; format: functional; details: Homo sapiens
Vero [17] = assay: as §2; format: ADME, cell-based; details: Chlorocebus sabaeus, read-out: MIC; how it was run: as §1
[18] = Minimum inhibitory concentration required to reduce herpes simplex virus-2 (G) induced cytopathogenicity by 50% in primary rabbit kidney cells (PRK); format: functional; details: Oryctolagus cuniculus; how it was run: as §1
[19] = Minimum inhibitory concentration required to reduce herpes simplex virus-1 (KOS) induced cytopathogenicity by 50% in primary rabbit kidney cells (PRK); format: functional; details: Oryctolagus cuniculus; how it was run: as §1
Raji [20] = assay: Inhibition of Human B-Lymphoblast Raji cell proliferation; format: functional; details: read-out: CD50 (the source's name)
[21] = Dose required to inhibit Murine mammary carcinoma (FM3A) cell proliferation by 50%; format: functional; details: Mus musculus, read-out: CD50 (the source's name)
[22] = Minimum inhibitory concentration required to reduce herpes simplex virus-2 (G)induced cytopathogenicity by 50% in primary rabbit kidney cells (PRK); format: functional; details: Oryctolagus cuniculus
[23] = as §4; format: functional; details: Oryctolagus cuniculus
[24] = Minimum inhibitory concentration required to reduce herpes simplex virus-1 (KOS)induced cytopathogenicity by 50% in primary rabbit kidney cells (PRK); format: functional; details: Oryctolagus cuniculus

Compound	MIC (Semliki Forest virus) [µg/mL]	CC50 (L1210) [µg/mL]	MIC (HeLa [1]) [µg/mL]	CC50 (Raji [2]) [µg/mL]	MIC (Sindbis virus) [µg/mL]	MIC (Human alphaherpesvirus 2) [µg/mL]	K app (Nucleic Acid [3]) [M⁻¹]	K app (Nucleic Acid [4]) [M⁻¹]	MCC (HeLa [5]) [µg/mL]	MCC (Oryctolagus cuniculus)	CC50 [6] [µg/mL]	MIC [7] [µg/mL]	MIC (Human alphaherpesvirus 1) [µg/mL]	MIC [8] [µg/mL]	MCC (Vero [9]) [µg/mL]	MIC (Vero [10]) [µg/mL]	MIC (Vero [11]) [µg/mL]	MIC (HeLa [12]) [µg/mL]	MIC (HeLa [16]) [µg/mL]	MIC [22] [µg/mL]	other results
CC(NC(=O)c1cc(NC(=O)c2cc([N+](=O)[O-])cn2C)cn1C)C(=O)OC(C)(C)C (stereo not given)	> 40	37.8 (≈ 90.1 µM)	> 40	33.8 (≈ 80.6 µM)	> 40	> 40	400	200	> 100	>100 µg/mL	26.6 (≈ 63.4 µM)	> 40	> 40	> 40	> 100	20 (≈ 47.7 µM)	20 (≈ 47.7 µM)	> 100			CC50 (FM3A): 27.7 µg/mL (≈ 66 µM); Ratio (Nucleic Acid [13]): 0.5
Cn1cc(NC(=O)c2cc([N+](=O)[O-])cn2C)cc1C(=O)NCCC(=N)N	300 (≈ 830 µM)	> 100		> 100	> 300	> 200	< 100		> 400	400 µg/mL	> 100	> 100	> 200	> 100	400	> 200	> 200	> 400			K app (Nucleic Acid [14]): 12000 M⁻¹; Ratio (Nucleic Acid [15]): > 120
Cn1c(C(=O)O)ccc1[N+](=O)[O-]	> 200	> 50	> 400	> 50	> 100	> 400			> 400	>400 µg/mL	> 50	> 400	> 400	> 100	> 400	> 200	> 100	70 (≈ 411 µM)	> 200		
Cn1c(C(=O)NCCC#N)ccc1[N+](=O)[O-]	> 100	> 50		> 50			< 100	< 100	400	400 µg/mL	> 50	300 (≈ 1350 µM)		> 100	> 400	> 100	> 200	> 200			IC50 (Vero [17]): > 100 µg/mL; MIC [18]: > 200 µg/mL; MIC [19]: > 200 µg/mL
Cn1cc(NC(=O)c2cc([N+](=O)[O-])cn2C)cc1C(=O)NCCC#N	> 10	> 100			> 10	> 10	< 100		> 40	>40 µg/mL	> 100	> 10	> 10	> 10	> 40	> 10	> 10	> 10			CC50 (Raji [20]): > 100 µg/mL; K app (Nucleic Acid [14]): < 100 M⁻¹
Cn1cc(NC(=O)c2cc(NC(=O)CNC(=N)N)cn2C)cc1C(=O)NCCC(=N)N [NETROPSIN]	> 400	295 (≈ 685 µM)	> 100	139 (≈ 323 µM)	> 400		31000	7.3e+08	> 100	>400 µg/mL	> 100			> 400	> 400	> 400	> 400	> 100	> 100	> 400	CC50 [21]: 321 µg/mL (≈ 746 µM); MIC [23]: > 400 µg/mL; MIC [24]: > 400 µg/mL; Ratio (Nucleic Acid [13]): 23500
Nc1ncnc2c1ncn2C[C@H](O)CO [(S)-DHPA]	> 400				> 400	> 400			> 400	>400 µg/mL		70 (≈ 335 µM)	> 400	20 (≈ 95.6 µM)	> 400	7 (≈ 33.5 µM)	200 (≈ 956 µM)	> 400	20 (≈ 95.6 µM)		
Nc1nccc2c1ncn2[C@@H]1C[C@H](CO)[C@@H](O)[C@H]1O [3-DEAZAARISTEROMYCIN A]	> 400				> 400				> 400	>400 µg/mL				0.2 (≈ 0.757 µM)	> 400	0.4 (≈ 1.51 µM)	70 (≈ 265 µM)	> 400	2 (≈ 7.57 µM)	> 400	MIC [23]: 2 µg/mL (≈ 7.57 µM); MIC [24]: > 400 µg/mL
Cn1cc([N+](=O)[O-])cc1C(=O)NCCCNCCCCN	> 400	> 200		> 200	> 400	> 200	420000		> 400	>400 µg/mL	> 200	> 400	> 200	> 100	> 400	> 200	> 200	> 400			K app (Nucleic Acid [14]): 1e+06 M⁻¹; CC50 (FM3A): > 200 µg/mL; Ratio (Nucleic Acid [15]): 2.38
Cn1cc([N+](=O)[O-])cc1C(=O)NCCC#N	> 100	> 50	> 400	> 50	> 100	> 200	< 100	< 100	> 400	>400 µg/mL	> 50	> 400	> 400	> 200	> 400	> 400	> 100	150 (≈ 675 µM)	> 400		
NC(=O)c1ncn([C@@H]2O[C@H](CO)[C@@H](O)[C@H]2O)n1 [RIBAVIRIN]	150 (≈ 614 µM)		70 (≈ 287 µM)		70 (≈ 287 µM)				> 200	>400 µg/mL				20 (≈ 81.9 µM)	> 400	20 (≈ 81.9 µM)	70 (≈ 287 µM)	70 (≈ 287 µM)	20 (≈ 81.9 µM)	> 400	MIC [23]: > 400 µg/mL; MIC [24]: > 400 µg/mL
Cn1cc(NC(=O)c2cc(NC(=O)CNC(=N)N)cn2C)cc1C(=O)NCCCNCCCCN	> 200	> 200		> 200	> 200		7.6e+06	2e+07	> 200	>=400 ug ml-1	> 200			> 100	≥ 200	> 200	> 200	> 200		> 200	CC50 [21]: > 200 µg/mL; MIC [24]: > 200 µg/mL; Ratio (Nucleic Acid [13]): 2.63
Nc1ncnc2c1ccn2[C@@H]1O[C@H](CO)[C@@H](O)[C@H]1O [TUBERCIDIN]	> 0.4		0.07 (≈ 0.263 µM)		0.1 (≈ 0.376 µM)				> 0.4	>0.4 µg/mL				0.07 (≈ 0.263 µM)	> 0.4	0.07 (≈ 0.263 µM)	0.07 (≈ 0.263 µM)	0.07 (≈ 0.263 µM)	0.07 (≈ 0.263 µM)	> 0.1	MIC [23]: 0.2 µg/mL (≈ 0.751 µM); MIC [24]: > 0.1 µg/mL
C[C@H](NC(=O)c1cc(NC(=O)c2cc([N+](=O)[O-])cn2C)cn1C)C(=O)N[C@@H](C)C(=O)N[C@@H](C)C(=O)OC(C)(C)C	> 200	> 100	> 400	> 100	> 200	> 200	750		> 400	>400 µg/mL	> 100	> 100	> 100	> 200	> 400	> 400	> 200	> 200			K app (Nucleic Acid [14]): < 100 M⁻¹; CC50 (FM3A): > 100 µg/mL; Ratio (Nucleic Acid [15]): < 0.13
